For three compounds, IC50 results are on record in article PMC11888271 (bioRxiv, 2025).

What all share (assay type): biochemical
In experiment [1] the target is T1, caspase-1 (Homo sapiens, UniProt P29466).
T1 sequence (P29466 120-297 limits assumed): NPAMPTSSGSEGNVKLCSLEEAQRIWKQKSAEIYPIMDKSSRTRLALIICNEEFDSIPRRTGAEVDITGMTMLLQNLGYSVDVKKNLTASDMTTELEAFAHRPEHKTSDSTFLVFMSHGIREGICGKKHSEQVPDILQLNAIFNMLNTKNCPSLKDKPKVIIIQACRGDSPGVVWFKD
T1 sequence (P29466 317-404 limits assumed): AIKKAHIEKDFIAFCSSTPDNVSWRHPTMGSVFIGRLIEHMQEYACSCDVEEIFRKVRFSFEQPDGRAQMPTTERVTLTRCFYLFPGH
As to the kind of experiment: In vitro inhibition assay, caspase-1. The gist of the method:
(§1)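 Recombinant caspase at 0.25 activity units/µL in pH 7 PIPES buffer (100 mM NaCl, 10 mM DTT, 1 mM EDTA, 0.1% CHAPS, 10% sucrose). Saturating AMC substrate: Ac-WEHD 200 µM (caspase-1, -5) or 1000 µM (-4, -11); Ac-DEVD 100 µM (-3, -6, -7), or 25 µM for -3/-7 with a pan-caspase FMK inhibitor. Fluorescence read every 5 min. Background-subtracted linear rates normalised to no-inhibitor; three runs pooled and fitted to Y=100/(1+X/IC50).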

Experiment [2] has as its target T2, caspase-3 (Homo sapiens, UniProt P42574).
T2 sequence (P42574 29-175 limits assumed): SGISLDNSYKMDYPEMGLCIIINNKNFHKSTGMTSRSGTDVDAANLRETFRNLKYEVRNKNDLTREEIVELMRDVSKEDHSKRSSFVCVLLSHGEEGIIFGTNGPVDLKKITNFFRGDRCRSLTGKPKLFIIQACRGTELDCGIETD
T2 sequence (P42574 176-277 limits assumed): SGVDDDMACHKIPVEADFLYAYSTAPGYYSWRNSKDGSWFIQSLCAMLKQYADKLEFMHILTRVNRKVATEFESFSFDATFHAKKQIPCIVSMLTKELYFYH
As to the kind of experiment: In vitro inhibition assay, caspase-3. The essentials:
as §1

Experiment [3] has as its target T3, caspase-4 (Homo sapiens, UniProt P49662).
T3 sequence (P49662 81-270 limits assumed): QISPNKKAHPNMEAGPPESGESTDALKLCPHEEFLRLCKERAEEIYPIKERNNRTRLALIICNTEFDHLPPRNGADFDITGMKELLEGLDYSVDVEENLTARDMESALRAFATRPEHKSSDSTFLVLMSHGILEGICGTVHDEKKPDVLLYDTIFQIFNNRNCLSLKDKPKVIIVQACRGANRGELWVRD
T3 sequence (P49662 290-377 limits assumed): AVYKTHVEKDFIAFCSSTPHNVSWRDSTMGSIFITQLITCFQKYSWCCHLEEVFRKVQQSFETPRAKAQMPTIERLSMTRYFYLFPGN
The experiment can be described thus: In vitro inhibition assay, caspase-4. The essentials:
as §1

Experiment [4] concerns the target T4, caspase-5 (Homo sapiens, UniProt P51878).
T4 sequence (P51878 137-327 limits assumed): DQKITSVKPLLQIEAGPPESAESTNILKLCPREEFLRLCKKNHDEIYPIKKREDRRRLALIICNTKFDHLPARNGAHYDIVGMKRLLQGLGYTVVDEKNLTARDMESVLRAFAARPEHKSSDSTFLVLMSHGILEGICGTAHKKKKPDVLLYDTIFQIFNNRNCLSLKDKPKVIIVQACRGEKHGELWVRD
T4 sequence (P51878 347-434 limits assumed): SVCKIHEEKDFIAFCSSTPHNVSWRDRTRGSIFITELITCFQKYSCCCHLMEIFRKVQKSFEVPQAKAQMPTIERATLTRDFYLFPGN
As to the kind of experiment: In vitro inhibition assay, caspase-5. The gist of the method: as §1

In experiment [5] the target is T5, caspase-6 (Homo sapiens, UniProt P55212).
T5 sequence (P55212 24-179 limits assumed): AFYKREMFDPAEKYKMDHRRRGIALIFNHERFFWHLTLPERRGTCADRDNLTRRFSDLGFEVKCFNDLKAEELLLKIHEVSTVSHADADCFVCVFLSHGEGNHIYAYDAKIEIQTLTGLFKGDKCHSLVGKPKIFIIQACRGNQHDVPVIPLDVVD
T5 sequence (P55212 194-293 limits assumed): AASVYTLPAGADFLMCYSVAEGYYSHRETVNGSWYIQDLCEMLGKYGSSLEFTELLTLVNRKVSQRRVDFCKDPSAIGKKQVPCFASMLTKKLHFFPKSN
As to the kind of experiment: In vitro inhibition assay, caspase-6. The gist of the method: as §1

In experiment [6] the target is T6, caspase-7 (Homo sapiens, UniProt P55210).
T6 sequence (P55210 24-198 limits assumed): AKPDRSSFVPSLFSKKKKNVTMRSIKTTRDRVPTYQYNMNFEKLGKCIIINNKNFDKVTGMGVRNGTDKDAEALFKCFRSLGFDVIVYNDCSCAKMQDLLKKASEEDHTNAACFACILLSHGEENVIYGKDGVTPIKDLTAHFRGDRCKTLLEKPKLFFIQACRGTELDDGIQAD
T6 sequence (P55210 207-303 limits assumed): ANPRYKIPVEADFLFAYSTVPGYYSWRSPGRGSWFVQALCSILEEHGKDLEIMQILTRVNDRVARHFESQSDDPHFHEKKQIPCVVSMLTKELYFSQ
The experiment can be described thus: In vitro inhibition assay, caspase-7. The essentials: as §1

The target of experiment [7] is caspase-8 (Homo sapiens, UniProt Q14790). As to the kind of experiment: In vitro inhibition assay, caspase-8. To be noted: IC50, caspase-8, 0.25 activity units/μL, 200 μM Ac-LEHD-AMC substrate.
Chain of caspase-8 (Q14790 217-374 limits assumed): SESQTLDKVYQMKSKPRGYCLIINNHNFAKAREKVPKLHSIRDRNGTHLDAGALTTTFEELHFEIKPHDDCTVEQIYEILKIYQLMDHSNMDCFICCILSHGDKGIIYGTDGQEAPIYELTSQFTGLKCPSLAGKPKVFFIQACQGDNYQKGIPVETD
Chain of caspase-8 (Q14790 385-479 limits assumed): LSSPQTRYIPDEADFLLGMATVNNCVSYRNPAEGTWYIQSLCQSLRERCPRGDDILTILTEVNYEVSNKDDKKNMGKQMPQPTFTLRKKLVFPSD
Experiment [8] concerns the target T7, caspase-9 (Homo sapiens, UniProt P55211).
T7 sequence (P55211 1-315 limits assumed): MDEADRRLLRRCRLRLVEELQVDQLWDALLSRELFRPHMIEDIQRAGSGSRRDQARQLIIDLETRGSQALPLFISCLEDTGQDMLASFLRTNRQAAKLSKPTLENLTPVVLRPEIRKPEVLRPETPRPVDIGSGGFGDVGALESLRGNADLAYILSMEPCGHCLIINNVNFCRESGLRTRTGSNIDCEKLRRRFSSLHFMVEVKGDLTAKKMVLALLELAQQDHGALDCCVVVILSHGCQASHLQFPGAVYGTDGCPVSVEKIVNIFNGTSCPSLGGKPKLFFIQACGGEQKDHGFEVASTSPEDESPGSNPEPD
T7 sequence (P55211 331-416 limits assumed): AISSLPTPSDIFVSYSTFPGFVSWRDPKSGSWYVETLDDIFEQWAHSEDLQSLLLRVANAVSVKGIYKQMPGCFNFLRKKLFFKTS
As to the kind of experiment: In vitro inhibition assay, caspase-9. The note with it: IC50, caspase-9 (different preparation), 1 activity unit/μL, 200 μM Ac-LEHD-AMC substrate.

For experiment [9], the target named is T8, caspase-10 (Homo sapiens, UniProt Q92851).
T8 sequence (Q92851 220-415 limits assumed): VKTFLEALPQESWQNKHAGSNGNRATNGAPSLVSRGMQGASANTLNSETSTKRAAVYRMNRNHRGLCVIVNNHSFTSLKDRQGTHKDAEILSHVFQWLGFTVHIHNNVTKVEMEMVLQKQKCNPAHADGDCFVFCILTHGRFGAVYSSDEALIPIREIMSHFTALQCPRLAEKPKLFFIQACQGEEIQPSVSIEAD
T8 sequence (Q92851 416-521 limits assumed): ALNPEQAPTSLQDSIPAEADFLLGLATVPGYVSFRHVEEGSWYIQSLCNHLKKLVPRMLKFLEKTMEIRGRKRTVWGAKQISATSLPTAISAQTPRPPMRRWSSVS
The experiment can be described thus: In vitro inhibition assay, caspase-10. To be noted: IC50, caspase-10, 0.25 activity units/μL, 200 μM Ac-LEHD-AMC substrate.

The target of experiment [10] is T9, caspase-11 (Mus musculus, UniProt P70343).
T9 sequence (P70343 81-266 limits assumed): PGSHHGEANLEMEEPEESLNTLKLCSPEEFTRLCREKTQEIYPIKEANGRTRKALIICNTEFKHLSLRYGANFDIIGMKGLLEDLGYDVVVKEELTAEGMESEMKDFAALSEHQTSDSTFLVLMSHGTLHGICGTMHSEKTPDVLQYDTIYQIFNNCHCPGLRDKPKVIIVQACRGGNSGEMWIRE
T9 sequence (P70343 286-373 limits assumed): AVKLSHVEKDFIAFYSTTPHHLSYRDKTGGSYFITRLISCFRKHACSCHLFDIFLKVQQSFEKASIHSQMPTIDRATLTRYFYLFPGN
The experiment can be described thus: In vitro inhibition assay, caspase-11. The essentials: as §1

Where “and” joins values, the source holds several entries; their conditions need not be identical. Identical values can stand only once. Peptide text beside a SMILES is read from it. * marks the point of attachment. Cbz = O=C(OCc1ccccc1)*; CH2F = FC*

Consider `CCO[C@@H]1OC(=O)C[C@@H]1NC(=O)[C@@H]1CCCN1C(=O)[C@@H](NC(=O)c1ccc(N)c(Cl)c1)C(C)(C)C` [VX-765, (S)-1-((S)-2-{[1-(4-amino-3-chloro-phenyl)-methanoyl]-amino}-3,3-dimethyl-butanoyl)-pyrrolidine-2-carboxylic acid ((2R,3S)-2-ethoxy-5-oxo-tetrahydro-furan-3-yl)-amide], for which the IC50 is 530 ± 90 nM in experiment [1]; greater than 100000 nM in [2]; 30.1 ± 2.67 µM in experiment [3]; 19.5 ± 1.37 µM in [4]; greater than 100000 nM in experiment [5]; greater than 100 µM in [6]. Also, the IC50 is 1000 nM and 1020 nM in experiment [7]; 4 µM and 4.01 µM in [8]; 42 µM and 42.3 µM in experiment [9]; 81 ± 2.77 µM in [10].
In the case of `CC[C@H](C)[C@H](NC(=O)OCc1ccccc1)C(=O)N[C@@H](CCC(=O)OC)C(=O)N[C@H](C(=O)N[C@@H](CC(=O)OC)C(=O)CF)[C@@H](C)O` [z-IETD-FMK] (Cbz-IE(OMe)TD(OMe)-CH2F), the IC50 in experiment [1] came out at 5720 ± 470 nM; in experiment [2] it was 1880 ± 260 nM; in experiment [4], 19.9 ± 1.19 µM; in [5], 60 ± 40 nM; in [6] it was 2.63 ± 0.54 µM; in experiment [7], 350 ± 100 nM. Also, the IC50 in experiment [8] was 3.7 µM and 3.65 µM; in experiment [9] it was 5.76 ± 1.1 µM.
As for `COC(=O)CC[C@H](NC(=O)[C@H](CC(C)C)NC(=O)OCc1ccccc1)C(=O)N[C@@H](Cc1c[nH]cn1)C(=O)N[C@@H](CC(=O)OC)C(=O)CF` [z-LEHD-FMK] (Cbz-LE(OMe)HD(OMe)-CH2F), the IC50 in experiment [1] worked out at 820 ± 130 nM; in [2], 1070 ± 180 nM; in [4] it was 2.31 ± 0.31 µM; in [5] it was 110 ± 60 nM; in experiment [6], 3.9 ± 0.29 µM; in experiment [7], 70 ± 10 nM. For the same compound, the IC50 in experiment [8] was 1.5 µM and 1.58 µM; in experiment [9], 3.59 ± 1.27 µM.
